Reference: article PMC3297693 (Journal of Medicinal Chemistry, 2012)
Entries after “also recorded” stand apart in the source; their conditions may differ. Where a name gives a salt, the structure may show the parent alone.

Experiments:
[1] = system: full NCI 60 cell panel; test: NCI 60 five-concentration screen, mean graph midpoint of all cell lines; type: cell-based; settings: Homo sapiens, 48 h; for GI50: read-out: GI50 MG-MID (mean GI50); for IC (TGI): read-out: TGI MG-MID
[2] = system: p38MAPK(Thr180/Tyr182); test: Kinase phosphorylation by Western blotting: p38MAPK; type: cell-based, Human; settings: HeLa cells, 1 μM, 3 h
Procedure, shortened: (§1)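 HeLa cells in RPMI 1640/10% FBS/2 mM L-glutamine were exposed to 1 μM test compound for 3 h (0.01% DMSO). Lysates were cleared at 15,000 × g for 15 min and boiled 4 min, and 80 μg protein was run on SDS-PAGE. Proteins were blotted to nitrocellulose and probed with antibodies to total and phosphorylated kinase, then a peroxidase anti-rabbit IgG (1 h). Bands were detected by ECL chemiluminescence.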

[3] = system: JNK(Thr183/Tyr185); test: Kinase phosphorylation by Western blotting: JNK; type: cell-based, Human; settings: HeLa cells, 1 μM, 3 h
Procedure, shortened: as §1

[4] = system: Akt(Ser473); test: Kinase phosphorylation by Western blotting: Akt; type: cell-based, Human; settings: HeLa cells, 1 μM, 3 h
Procedure, shortened: as §1

[5] = system: mTOR(Ser2448); test: Kinase phosphorylation by Western blotting: mTOR; type: cell-based, Human; settings: HeLa cells, 1 μM, 3 h
Procedure, shortened: as §1

[6] = system: HT-29 colon cancer cells; test: Intracellular ROS content with DHE; type: cell-based, Human; settings: HT-29 cells, 500 nM, 24 h
Procedure, shortened: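 HT-29 cells were treated with 500 nM test compound for 24 h (0.01% DMSO; DMSO controls). They were then loaded with 5 μM dihydroethidium (from 10 mM DMSO stock) for 30 min at 37 °C to detect superoxide. Red fluorescence was read by flow cytometry with logarithmic amplification; one experiment representative of three to five.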

[7] = system: HT-29 colon cancer cells; test: Mitochondrial membrane potential with DiOC6; type: cell-based, Human; settings: HT-29 cells, 500 nM, 24 h
Procedure, shortened: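 After 24 h in 500 nM test compound (0.01% DMSO; DMSO controls), HT-29 cells at 1×10^6 cells/mL were stained with 4 nM DiOC6 for 40 min at 37 °C in the dark. Cells were counterstained with PI at 5 μg/mL to exclude dead cells. Green fluorescence was read by flow cytometry with logarithmic amplification; one experiment representative of three to five.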

[8] = system: ERK1/2(Thr202/Tyr204); test: Kinase phosphorylation by Western blotting: ERK1/2; type: cell-based, Human; settings: HeLa cells, 1 μM, 3 h
Procedure, shortened: as §1

[9] = system: caspase proteases (DEVDase activity); test: DEVDase; type: cell-based, Human; settings: HT-29 cells, 500 nM, 48 h
Procedure, shortened: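 HT-29 cells in RPMI 1640/10% FBS were exposed to 500 nM test compound for 48 h, with 0.01% DMSO and DMSO-only controls. DEVD-hydrolysing caspase (DEVDase) activity was measured fluorometrically in cell extracts. Values are means ± s.e.m. of four determinations.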

[10] = system: HT-29 colon cancer cells; test: Cell cycle distribution by flow cytometry; type: cell-based, Human; settings: HT-29 cells, 24 h
Procedure, shortened: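 HT-29 cells grown in RPMI 1640 with 10% FBS and 2 mM L-glutamine (37 °C, 5% CO2). Test compound was added from a 10 mmol/L DMSO stock (0.01% DMSO final; DMSO-only controls) for 24 h. Cells were fixed in 70% ethanol at −20 °C for ≥12 h, treated with RNase A (10 μg/mL, 37 °C, 30 min) and stained with PI (50 μg/mL). DNA content was read by flow cytometry; one experiment representative of three.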

[11] = system: AMPK(Thr172); test: Kinase phosphorylation by Western blotting: AMPK; type: cell-based, Human; settings: HeLa cells, 1 μM, 3 h
Procedure, shortened: as §1

[12] = system: Bax; test: Bax expression and translocation by confocal microscopy; type: cell-based, Human; settings: HT-29 cells, 500 nM, 24 h
[13] = system: HT-29 colon cancer cells; test: Cell viability by trypan blue exclusion; type: cell-based, Human; settings: HT-29 cells, 24 h, 100 or 500 nM tested
Procedure, shortened: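 HT-29 cells in RPMI 1640/10% FBS/2 mM L-glutamine were plated at 2×10^4 cells/cm2. They were treated in triplicate for 24 h with 100 or 500 nM test compound (0.01% DMSO final; DMSO-only controls). Viable cells were counted by trypan blue exclusion. Values are means ± s.e.m. of three determinations.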

[14] = system: Leukemia; test: cells; type: cell-based; settings: Homo sapiens, 48 h, read-out: TGI Leukemia
[15] = system: Renal; test: NCI 60 five-concentration screen, renal subpanel; type: cell-based; settings: Homo sapiens, 48 h, read-out: TGI Renal
[16] = system: Breast; test: NCI 60 five-concentration screen, breast subpanel; type: cell-based; settings: Homo sapiens, 48 h, read-out: TGI Breast
[17] = system: Ovarian; test: NCI 60 five-concentration screen, ovarian subpanel; type: cell-based; settings: Homo sapiens, 48 h, read-out: TGI Ovarian
[18] = system: NSCLC; test: NCI 60 five-concentration screen, NSCLC subpanel; type: cell-based; settings: Homo sapiens, 48 h, read-out: TGI NSCLC
[19] = system: Melanoma; test: NCI 60 five-concentration screen, melanoma subpanel; type: cell-based; settings: Homo sapiens, 48 h, read-out: TGI Melanoma
[20] = system: Colon; test: NCI 60 five-concentration screen, colon subpanel; type: cell-based; settings: Homo sapiens, 48 h, read-out: GI50 Colon
[21] = system: CNS; test: cells; type: cell-based; settings: Homo sapiens, 48 h, read-out: TGI CNS
[22] = system: Prostate; test: cells; type: cell-based; settings: Homo sapiens, 48 h, read-out: TGI Prostate
[23] = target: tubulin (Bos taurus, UniProt Q6B856); test: Tubulin assembly assay; type: biochemical, Bovine; settings: 10 μM tubulin, 20 min incubation at 30 °C
tubulin, sequence (Q6B856 whole entry): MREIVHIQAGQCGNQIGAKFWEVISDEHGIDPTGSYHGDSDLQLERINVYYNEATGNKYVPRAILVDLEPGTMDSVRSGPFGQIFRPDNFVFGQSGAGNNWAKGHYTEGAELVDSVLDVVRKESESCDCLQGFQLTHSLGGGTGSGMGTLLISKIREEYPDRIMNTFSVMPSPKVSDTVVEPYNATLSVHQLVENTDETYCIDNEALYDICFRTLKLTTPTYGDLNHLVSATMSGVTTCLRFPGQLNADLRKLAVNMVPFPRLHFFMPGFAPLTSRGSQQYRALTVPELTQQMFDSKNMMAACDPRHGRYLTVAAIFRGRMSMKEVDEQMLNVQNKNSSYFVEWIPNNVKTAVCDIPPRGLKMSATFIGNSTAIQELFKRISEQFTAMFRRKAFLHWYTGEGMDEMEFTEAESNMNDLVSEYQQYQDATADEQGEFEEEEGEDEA
tubulin, sequence (P81947 whole entry partner): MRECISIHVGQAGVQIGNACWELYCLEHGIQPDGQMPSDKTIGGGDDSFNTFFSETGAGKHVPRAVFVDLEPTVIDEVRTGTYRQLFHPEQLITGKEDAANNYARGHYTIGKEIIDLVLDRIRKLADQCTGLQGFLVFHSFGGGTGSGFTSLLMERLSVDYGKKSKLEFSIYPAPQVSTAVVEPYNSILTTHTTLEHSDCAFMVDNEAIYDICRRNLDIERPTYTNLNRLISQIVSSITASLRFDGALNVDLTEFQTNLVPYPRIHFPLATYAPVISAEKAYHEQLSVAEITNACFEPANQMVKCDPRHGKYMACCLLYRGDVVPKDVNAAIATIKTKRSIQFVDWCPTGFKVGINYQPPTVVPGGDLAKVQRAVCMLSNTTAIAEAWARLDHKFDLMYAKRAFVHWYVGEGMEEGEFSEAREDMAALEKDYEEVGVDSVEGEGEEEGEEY

COc1ccc2c(c1)/C(=C\c1c(-c3ccc(Cl)cc3)nc3sc(C)nn13)C(=O)N2 [Compound 16]
GI50 [1]: 93300 nM

Cc1cn2c(/C=C3/C(=O)Nc4c3ccc3ccccc43)c(C)nc2s1 [Compound 5]
p38MAPK(Thr180/Tyr182) phosphorylation/activation [2]: did not significantly influence
JNK(Thr183/Tyr185) phosphorylation/activation [3]: did not significantly influence
Akt(Ser473) phosphorylation [4]: did not significantly influence
mTOR(Ser2448) phosphorylation [5]: did not significantly influence
superoxide formation (intracellular ROS content) [6]: marked increase in superoxide formation
mitochondrial membrane potential (ΔΨm) [7]: marked disruption of ΔΨm
ERK1/2(Thr202/Tyr204) phosphorylation/activation [8]: did not significantly influence
activity of effector caspases (DEVDase activity) [9]: significantly increased
concentration that induced accumulation of cells in the G2/M phase [10]: 500 nM
IC (TGI) [1]: 19.9 µM
AMPK(Thr172) phosphorylation [11]: did not significantly influence
cellular content of Bax [12]: significant increase in the cellular content of Bax
concentration that triggered cell death (reduction in cell viability) [13]: 500 nM

O=C1Nc2cc(Cl)ccc2C1=Cc1c(-c2ccccn2)nc2sccn12 [Compound 30]
GI50 [1]: 180 nM
IC (TGI) [1]: 14.1 µM

Cc1ccc(-c2nc3sc(C)cn3c2/C=C2/C(=O)Nc3cc(C)c(O)cc32)cc1 [Compound 11]
IC (TGI) [14]: 83.2 µM
GI50 [1]: 22900 nM
IC (TGI) [1]: 83.2 µM

O=C1Nc2ccccc2/C1=C\c1c(-c2ccccn2)nc2sccn12 [Compound 28]
GI50 [1]: 1150 nM
IC (TGI) [1]: 50.1 µM

Cc1cn2c(/C=C3/C(=O)Nc4cc(Cl)ccc43)c(C)nc2s1 [Compound 4]
GI50 [1]: 2000 nM
IC (TGI) [1]: 51.3 µM

COc1nc2sccn2c1/C=C1/C(=O)Nc2cc(Cl)ccc21 [Compound 36]
GI50 [1]: 440 nM
IC (TGI) [1]: 31.6 µM

COc1ccc2c(c1)C(=Cc1c(OC)nc3sccn13)C(=O)N2 [Compound 38]
p38MAPK(Thr180/Tyr182) phosphorylation/activation [2]: slightly decreased
JNK(Thr183/Tyr185) phosphorylation/activation [3]: slightly decreased
Akt(Ser473) phosphorylation [4]: strongly reduced; also recorded: selectively and strongly inhibited
mTOR(Ser2448) phosphorylation [5]: no significant effect
ERK1/2(Thr202/Tyr204) phosphorylation/activation [8]: slightly decreased
activity of effector caspases (DEVDase activity) [9]: significantly increased
concentration that induced accumulation of cells in the G2/M phase [10]: 100 nM
GI50 [1]: 70 nM
IC (TGI) [1]: 19.1 µM
AMPK(Thr172) phosphorylation [11]: only slightly inhibited
concentration that triggered cell death (reduction in cell viability) [13]: 100 nM

COc1cc(-c2nc3sc(C)cn3c2/C=C2/C(=O)Nc3ccccc32)c(Br)c(OC)c1OC [Compound 24]
GI50 [1]: 28800 nM
IC (TGI) [1]: 77.6 µM

COc1ccc2c(c1)C(=Cc1c(OC)nc3sccn13)C(=O)N2C [Compound 39]
IC (TGI) [14]: 4.9 µM
GI50 [1]: 540 nM
IC (TGI) [1]: 34.7 µM

COc1nc2sccn2c1/C=C1/C(=O)Nc2cccc(Cl)c21 [Compound 34]
IC (TGI) [1]: 57.5 µM

COc1nc2sccn2c1/C=C1/C(=O)Nc2ccccc21 [Compound 33]
GI50 [1]: 390 nM
IC (TGI) [1]: 22.9 µM

Cc1nn2c(/C=C3/C(=O)Nc4ccc(F)cc43)c(C)nc2s1 [Compound 7]
IC (TGI) [15]: 91.2 µM
GI50 [1]: 15100 nM
IC (TGI) [1]: 91.2 µM

CC[C@]1(O)C[C@H]2CN(CCc3c([nH]c4ccccc34)[C@@](C(=O)OC)(c3cc4c(cc3OC)N(C=O)[C@H]3[C@@](O)(C(=O)OC)[C@H](OC(C)=O)[C@]5(CC)C=CCN6CC[C@]43[C@@H]65)C2)C1 [Vincristine sulfate, reference compound]
IC (TGI) [15]: 19.9 µM
IC (TGI) [16]: 7.94 µM
IC (TGI) [17]: 19.9 µM
IC (TGI) [18]: 15.8 µM
IC (TGI) [14]: 15.8 µM
IC (TGI) [19]: 7.94 µM
GI50 [20]: 100 nM
GI50 [1]: 200 nM
IC (TGI) [1]: 10 µM
IC (TGI) [21]: 6.31 µM
IC (TGI) [22]: 6.31 µM

Cc1ccc(-c2nc3sc(C)cn3c2/C=C2/C(=O)N(C)c3ccccc32)cc1 [Compound 12]
GI50 [1]: 16600 nM
IC (TGI) [1]: 83.2 µM

COc1nc2sccn2c1/C=C1/C(=O)N(C)c2ccccc21 [Compound 40]
IC (TGI) [17]: 72.4 µM
GI50 [1]: 6310 nM
IC (TGI) [1]: 72.4 µM

COc1ccc2c(c1)/C(=C\c1c(-c3ccc(C)cc3)nc3sc(C)cn13)C(=O)N2C [Compound 13]
GI50 [1]: 13800 nM

Cc1nn2c(/C=C3/C(=O)Nc4c3ccc3ccccc43)c(C)nc2s1 [Compound 9]
GI50 [1]: 500 nM
IC (TGI) [1]: 8.51 µM
IC (TGI) [21]: 4.9 µM

COc1nc2sccn2c1C=C1C(=O)Nc2ccc(F)cc21 [Compound 37]
IC (TGI) [14]: 52.5 µM
GI50 [1]: 5010 nM
IC (TGI) [1]: 52.5 µM

COc1ccc2c(c1)/C(=C\c1c(-c3ccccn3)nc3sccn13)C(=O)N2 [Compound 31]
p38MAPK(Thr180/Tyr182) phosphorylation/activation [2]: slightly decreased
JNK(Thr183/Tyr185) phosphorylation/activation [3]: slightly decreased
Akt(Ser473) phosphorylation [4]: strongly reduced; also recorded: selectively and strongly inhibited
mTOR(Ser2448) phosphorylation [5]: no significant effect
IC (TGI) [14]: 0.58 µM
ERK1/2(Thr202/Tyr204) phosphorylation/activation [8]: slightly decreased
activity of effector caspases (DEVDase activity) [9]: significantly increased
concentration that induced accumulation of cells in the G2/M phase [10]: 100 nM
IC (TGI) [1]: 3.39 µM
AMPK(Thr172) phosphorylation [11]: only slightly inhibited
concentration that triggered cell death (reduction in cell viability) [13]: 100 nM

Cc1nn2c(/C=C3/C(=O)Nc4ccc(F)cc43)c(-c3ccc(Cl)cc3)nc2s1 [Compound 17]
GI50 [1]: 37200 nM
IC (TGI) [1]: 93.3 µM

O=C1Nc2ccc(Cl)cc2C1=Cc1c(-c2ccccn2)nc2sccn12 [Compound 29]
Inhibition of tubulin assembly IC50 (μM) ± SD [23]: an IC50 could not be obtained
GI50 [1]: 830 nM

COc1nc2sccn2c1/C=C1/C(=O)Nc2ccc(Cl)cc21 [Compound 35]
GI50 [1]: 2820 nM
IC (TGI) [1]: 55 µM
